Laboratory results as given in ChEMBL document CHEMBL3243962, “Antileukemic activity of derivatives of 1,2-dimethyl-3,4-bis(hydroxymethyl)-5-phenylpyrrole bis(N-methylcarbamate)” (J Med Chem, 1979).
The source made the active and inactive calls.

Tests used:
P388 [1] = assay: Antitumor activity against mouse P388 cells allografted in CD2F1 mouse assessed as increase in mouse survival at 6.25 mg/kg, ip of total 9 doses starting 24 hrs post tumor inoculation measured on day 5 of inoculation relative to control; assay type: functional; details: route intraperitoneal
Procedure, shortened: (§1)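 Male CD2F1 mice inoculated ip with 6×10^6 P388 leukemia cells. Dosing was ip as a suspension in distilled water–Tween 80, nine daily doses starting 24 h after inoculation. Activity was read as median survival time of treated vs control mice (% T/C); % T/C ≥ 120 was considered significant. Groups were 6 mice.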

Mus musculus [2] = assay: Toxicity in mouse P388 cells allografted CD2F1 mouse assessed as mouse survival at 25 mg/kg, ip of total 9 doses starting 24 hrs post tumor inoculation measured on day 5 of inoculation relative to control; assay type: organism-based; parameters: dose 25 mg/kg, route intraperitoneal; details: in vivo
Procedure, shortened: (§2)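 Male CD2F1 mice bearing ip P388 leukemia (6×10^6 cells) were dosed ip with nine daily doses in distilled water–Tween 80 suspension, starting 24 h after inoculation. Survivors per group of 6 were counted on day 5, i.e. 4 days after the first dose. Body-weight change of treated minus control mice was also recorded.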

P388 [3] = assay: Antitumor activity against mouse P388 cells allografted in CD2F1 mouse assessed as increase in mouse survival at 25 mg/kg, ip of total 9 doses starting 24 hrs post tumor inoculation measured on day 5 of inoculation relative to control; assay type: functional; details: route intraperitoneal; procedure, shortened: as §1
Mus musculus [4] = assay: Toxicity in mouse P388 cells allografted CD2F1 mouse assessed as mouse survival at 6.25 mg/kg, ip of total 9 doses starting 24 hrs post tumor inoculation measured on day 5 of inoculation relative to control; assay type: organism-based; parameters: dose 6.25 mg/kg, route intraperitoneal; details: in vivo; procedure, shortened: as §2
Mus musculus [5] = assay: Toxicity in mouse P388 cells allografted CD2F1 mouse assessed as mouse survival at 50 mg/kg, ip of total 9 doses starting 24 hrs post tumor inoculation measured on day 5 of inoculation relative to control; assay type: organism-based; parameters: dose 50 mg/kg, route intraperitoneal; details: in vivo; procedure, shortened: as §2
P388 [6] = assay: Antitumor activity against mouse P388 cells allografted in CD2F1 mouse assessed as increase in mouse survival at 100 mg/kg, ip of total 9 doses starting 24 hrs post tumor inoculation measured on day 5 of inoculation relative to control; assay type: functional; details: route intraperitoneal; procedure, shortened: as §1
Mus musculus [7] = assay: Toxicity in mouse P388 cells allografted CD2F1 mouse assessed as body weight loss at 25 mg/kg, ip of total 9 doses starting 24 hrs post tumor inoculation measured on day 5 of inoculation relative to control; assay type: organism-based; parameters: dose 25 mg/kg, route intraperitoneal; details: in vivo
Procedure, shortened: (§3)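 Male CD2F1 mice inoculated ip with 6×10^6 P388 leukemia cells. Compounds given ip as distilled water–Tween 80 suspension, nine daily doses starting 24 h after inoculation; six mice per dose group. Treated-minus-control body-weight change (T − C) and toxicity-day survivors recorded on day 5 (4 days after first dose).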

P388 [8] = assay: Antitumor activity against mouse P388 cells allografted in CD2F1 mouse assessed as increase in mouse survival at 50 mg/kg, ip of total 9 doses starting 24 hrs post tumor inoculation measured on day 5 of inoculation relative to control; assay type: functional; details: route intraperitoneal; procedure, shortened: as §1
Mus musculus [9] = assay: Toxicity in mouse P388 cells allografted CD2F1 mouse assessed as body weight loss at 6.25 mg/kg, ip of total 9 doses starting 24 hrs post tumor inoculation measured on day 5 of inoculation relative to control; assay type: organism-based; parameters: dose 6.25 mg/kg, route intraperitoneal; details: in vivo; procedure, shortened: as §3
Mus musculus [10] = assay: Toxicity in mouse P388 cells allografted CD2F1 mouse assessed as mouse survival at 12.5 mg/kg, ip of total 9 doses starting 24 hrs post tumor inoculation measured on day 5 of inoculation relative to control; assay type: organism-based; parameters: dose 12.5 mg/kg, route intraperitoneal; details: in vivo; procedure, shortened: as §2
Staphylococcus aureus = assay: Antimicrobial activity against Staphylococcus aureus ATCC 25923 at 1 mg after 24 hrs by disk sensitivity assay; assay type: functional, organism-based
Procedure, shortened: (§4)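 Bacteria grown 24 h in trypticase soy broth; 1 mL used to seed a lawn on trypticase soy agar. Sterile 6 mm paper disks carrying 1 mg test compound placed on agar, incubated 24 h at 37 °C, then zone of inhibition around each disk measured.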

Mus musculus [11] = assay: Toxicity in mouse P388 cells allografted CD2F1 mouse assessed as body weight loss at 100 mg/kg, ip of total 9 doses starting 24 hrs post tumor inoculation measured on day 5 of inoculation relative to control; assay type: organism-based; parameters: dose 100 mg/kg, route intraperitoneal; details: in vivo; procedure, shortened: as §3
[12] = system: Staphylococcus epidermidis; assay: Antimicrobial activity against Staphylococcus epidermidis ATCC 12228 at 1 mg after 24 hrs by disk sensitivity assay; assay type: functional, organism-based; procedure, shortened: as §4
P388 [13] = assay: Antitumor activity against mouse P388 cells allografted in CD2F1 mouse assessed as increase in mouse survival at 12.5 mg/kg, ip of total 9 doses starting 24 hrs post tumor inoculation measured on day 5 of inoculation relative to control; assay type: functional; details: route intraperitoneal; procedure, shortened: as §1
Mus musculus [14] = assay: Toxicity in mouse P388 cells allografted CD2F1 mouse assessed as body weight loss at 50 mg/kg, ip of total 9 doses starting 24 hrs post tumor inoculation measured on day 5 of inoculation relative to control; assay type: organism-based; parameters: dose 50 mg/kg, route intraperitoneal; details: in vivo; procedure, shortened: as §3
Mus musculus [15] = assay: Toxicity in mouse P388 cells allografted CD2F1 mouse assessed as body weight loss at 12.5 mg/kg, ip of total 9 doses starting 24 hrs post tumor inoculation measured on day 5 of inoculation relative to control; assay type: organism-based; parameters: dose 12.5 mg/kg, route intraperitoneal; details: in vivo; procedure, shortened: as §3
Enterobacter cloacae = assay: Antimicrobial activity against Enterobacter cloacae ATCC 23355 at 1 mg after 24 hrs by disk sensitivity assay; assay type: functional, organism-based; procedure, shortened: as §4
Serratia marcescens = assay: Antimicrobial activity against Serratia marcescens ATCC 8100 at 1 mg after 24 hrs by disk sensitivity assay; assay type: functional, organism-based; procedure, shortened: as §4
Escherichia coli = assay: Antimicrobial activity against Escherichia coli ATCC 25922 at 1 mg after 24 hrs by disk sensitivity assay; assay type: functional, organism-based; procedure, shortened: as §4
Proteus vulgaris = assay: Antimicrobial activity against Proteus vulgaris ATCC 6380 at 1 mg after 24 hrs by disk sensitivity assay; assay type: functional, organism-based; procedure, shortened: as §4
Klebsiella pneumoniae = assay: Antimicrobial activity against Klebsiella pneumoniae ATCC 23357 at 1 mg after 24 hrs by disk sensitivity assay; assay type: functional, organism-based; procedure, shortened: as §4
Salmonella typhimurium = assay: Antimicrobial activity against Salmonella typhimurium ATCC 14028 at 1 mg after 24 hrs by disk sensitivity assay; assay type: functional, organism-based; details: Salmonella enterica subsp. enterica serovar Typhimurium; procedure, shortened: as §4
Mus musculus [16] = assay: Toxicity in mouse P388 cells allografted CD2F1 mouse assessed as mouse survival at 100 mg/kg, ip of total 9 doses starting 24 hrs post tumor inoculation measured on day 5 of inoculation relative to control; assay type: organism-based; parameters: dose 100 mg/kg, route intraperitoneal; details: in vivo; procedure, shortened: as §2

| Compound | T/C (P388 [1]) [%] | Activity (Mus musculus [2]) | T/C (P388 [3]) [%] | Activity (Mus musculus [4]) | Activity (Mus musculus [5]) | T/C (P388 [6]) [%] | Activity (Mus musculus [7]) [g] | T/C (P388 [8]) [%] | Activity (Mus musculus [9]) [g] | Activity (Mus musculus [10]) | Activity (Staphylococcus aureus) | Activity (Mus musculus [11]) [g] | Activity [12] | T/C (P388 [13]) [%] | Activity (Mus musculus [14]) [g] | Activity (Mus musculus [15]) [g] | further results |
| --- | --- | --- | --- | --- | --- | --- | --- | --- | --- | --- | --- | --- | --- | --- | --- | --- | --- |
| CNC(=O)OCc1c(COC(=O)NC)c(-c2ccc(OC)cc2)n(C)c1C | 135 | Non-toxic | 145 | Non-toxic | Non-toxic | <70 | 3.4 | 152 | 2.4 | Non-toxic | Active | 5.5 | Active | 138 | 4.4 | 3.2 |  |
| CNC(=O)OCc1c(COC(=O)NC)c(-c2ccc(C(C)(C)C)cc2)n(C)c1C | 152 | Non-toxic | 158 | Non-toxic |  |  | 4 | 97 | 2 | Non-toxic | inactive | 4.4 | inactive | 155 | 5.1 | 3.8 | Activity (Enterobacter cloacae): inactive; Activity (Serratia marcescens): inactive; Activity (Escherichia coli): inactive; Activity (Proteus vulgaris): inactive; Activity (Klebsiella pneumoniae): inactive; Activity (Salmonella typhimurium): inactive |
| CNC(=O)OCc1c(COC(=O)NC)c(-c2ccc(Cl)c(Cl)c2)n(C)c1C | 145 | Non-toxic | 148 | Non-toxic | Non-toxic |  | 2.4 | 163 | 1.7 | Non-toxic |  | 5.9 | Active | 145 | 3.2 | 1.7 |  |
| CNC(=O)OCc1c(COC(=O)NC)c(-c2ccc(N)cc2)n(C)c1C | 92 |  | 100 | Non-toxic | Non-toxic | 135 | 0.4 | 119 | 0.7 | Non-toxic |  | 3.5 |  | 98 | 2.5 | 0.1 |  |
| CNC(=O)OCc1c(COC(=O)NC)c(-c2ccc(F)cc2)n(C)c1C | 134 | Non-toxic | 150 | Non-toxic | Non-toxic |  | 3.9 | 132 | 2.4 | Non-toxic | Active | 1.8 | Active | 130 | 5.1 | 4.3 | Activity (Mus musculus [16]): Toxic |
| CNC(=O)OCc1c(COC(=O)NC)c(-c2ccc(Cl)cc2)n(C)c1C | 155 | Non-toxic | 153 | Non-toxic | Non-toxic |  | 4.4 | 165 | 3.4 | Non-toxic |  | 7.5 |  | 155 | 5.7 | 3.2 |  |
| CNC(=O)OCc1c(COC(=O)NC)c(-c2ccc([N+](=O)[O-])cc2)n(C)c1C | 153 | Non-toxic | <90 | Non-toxic |  |  | 5.5 | < 90 | 2.9 | Non-toxic | inactive | 4.4 | inactive | 169 | 6.6 | 4.1 | Activity (Enterobacter cloacae): inactive; Activity (Serratia marcescens): inactive; Activity (Escherichia coli): inactive; Activity (Proteus vulgaris): inactive; Activity (Klebsiella pneumoniae): inactive; Activity (Salmonella typhimurium): inactive |
| CNC(=O)OCc1c(COC(=O)NC)c(-c2ccc(C)cc2)n(C)c1C | 138 | Non-toxic | 144 | Non-toxic |  |  | 3.4 |  | 1.4 | Non-toxic |  | 1.8 |  | 144 | 4.5 | 3.2 | Activity (Mus musculus [16]): Toxic |
| CNC(=O)OCc1c(COC(=O)NC)c(-c2ccccc2)n(C)c1C | 135 | Non-toxic | 145 | Non-toxic | Non-toxic | <70 | 3.9 | 90 | 2.5 | Non-toxic |  | 6 |  | 130 | 4.6 | 3.3 |  |
